The structures appear in SMILES notation. In brackets after ≈: the same amount, converted by molar mass. Activity calls are given as the source filed them. The rule behind the calls is not given here.

In data set [1] the test system is Mycobacteroides abscessus. As to the kind of experiment: Antibacterial activity against CF patient derived Mycobacterium abscessus subsp. abscessus smooth variant after 3 to 5 days by two fold serial dilution method. In kind it is functional. A digest of the protocol: (§1)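 Broth microdilution in cation-adjusted Mueller−Hinton broth per CLSI; inoculum 5 × 10^6 CFU/mL of exponential-phase bacteria; two-fold serial dilutions, solvent-only wells as control; 30 °C for 3−5 days; MIC read visually and confirmed by absorbance at 560 nm; triplicate on three independent occasions.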

The subject of data set [2] is Mycobacteroides abscessus. Description: Antibacterial activity against CF patient derived Mycobacterium abscessus subsp. massiliense isolate 122 smooth variant after 3 to 5 days by two fold serial dilution method. In kind it is functional. A digest of the protocol: as §1
A short description of data set [3]: Antibacterial activity against CF patient derived Mycobacterium abscessus subsp. bolletii isolate 116 smooth variant after 3 to 5 days by two fold serial dilution method. It counts as functional. The note with it: Mycobacteroides abscessus. The gist of the method:
as §1

Data set [4] relates to Mycobacteroides abscessus. As to the kind of experiment: Antibacterial activity against Mycobacterium abscessus CIP_OK4-10 harboring MAB_4508 g925c/A309P mutant after 3 to 5 days by two fold serial dilution method. In kind it is functional. A digest of the protocol:
as §1

Data set [5] deals with Mycobacteroides abscessus. As to the kind of experiment: Antibacterial activity against non CF patient derived Mycobacterium abscessus subsp. abscessus isolate 2587 smooth variant after 3 to 5 days by two fold serial dilution method. In kind it is functional. A digest of the protocol:
as §1

Data set [6] in a line: Protein binding in rat plasma at 5 uM after 10 mins by LC-MS/MS analysis. To be noted: read-out: PPB (converted). In kind it is ADME, cell-free. A digest of the protocol:
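Ultracentrifugation method: 5 μM compound in mouse or rat plasma (from DMSO stock), 10 min at 37 °C; total concentration from incubated plasma, unbound from middle-layer supernatant after 200000g for 4.5 h; niflumic acid internal standard, acetonitrile, filtered, LC-MS/MS.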

The subject of the next data set is Salmonella typhimurium. Description: Mutagenicity in Salmonella typhimurium TA98 assessed as increase in revertant colonies at 0.24 to 500 ug/well after 72 hrs by Ames test relative to control. It counts as toxicity. To be noted: salmonella enterica subsp. enterica serovar typhimurium. The gist of the method:
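Reverse mutation at histidine locus in S. typhimurium TA98 (frameshift) and TA100 (base-pair substitution), with and without S9; 0.24−500 μg/well; 37 ± 2 °C for 72 h, triplicates; DMSO vehicle; sodium azide, 2-nitrofluorene, 2-aminoanthracene positive controls; positive if revertants rise ≥2-fold over negative control dose-dependently.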

In data set [7] the test system is Mycobacteroides abscessus. Description: Antibacterial activity against CF patient derived Mycobacterium abscessus subsp. abscessus rough variant after 3 to 5 days by two fold serial dilution method. It counts as functional. A digest of the protocol: as §1
The test system of the next data set is Liver. As to the kind of experiment: Intrinsic clearance in mouse liver microsomes at 0.5 uM in presence of NADPH by LC-MS/MS analysis. It counts as ADME, microsome. The gist of the method:
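Compound (0.5 μM) incubated with mouse or rat liver microsomes plus NADPH regenerating system; aliquots every 3 min over 30 min analysed for parent by LC-MS/MS; monoexponential decay rate normalized to microsomal protein, expressed as mL/min/g liver.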
For orientation: Liver microsomes are vesicles of endoplasmic reticulum, rich in cytochrome P450 enzymes.

The subject of data set [8] is Mycobacteroides abscessus. Description: Antibacterial activity against Addison's disease patient derived Mycobacterium abscessus subsp. massiliense isolate CIP108297 rough variant after 3 to 5 days by two fold serial dilution method. In kind it is functional. A digest of the protocol:
as §1

For data set [9], the system named is Mycobacteroides abscessus. As to the kind of experiment: Antibacterial activity against CF patient derived Mycobacterium abscessus subsp. abscessus isolate 2069 smooth variant after 3 to 5 days by two fold serial dilution method. It counts as functional. A digest of the protocol:
as §1

The next data set deals with Cytochrome P450 3A4 (Homo sapiens, UniProt P08684). Description: Inhibition of CYP3A4 in human liver microsomes preincubated for 5 mins followed by NADPH addition measured after 5 mins by LC-MS/MS analysis. It counts as ADME.
Sequence of Cytochrome P450 3A4 (P08684 whole entry): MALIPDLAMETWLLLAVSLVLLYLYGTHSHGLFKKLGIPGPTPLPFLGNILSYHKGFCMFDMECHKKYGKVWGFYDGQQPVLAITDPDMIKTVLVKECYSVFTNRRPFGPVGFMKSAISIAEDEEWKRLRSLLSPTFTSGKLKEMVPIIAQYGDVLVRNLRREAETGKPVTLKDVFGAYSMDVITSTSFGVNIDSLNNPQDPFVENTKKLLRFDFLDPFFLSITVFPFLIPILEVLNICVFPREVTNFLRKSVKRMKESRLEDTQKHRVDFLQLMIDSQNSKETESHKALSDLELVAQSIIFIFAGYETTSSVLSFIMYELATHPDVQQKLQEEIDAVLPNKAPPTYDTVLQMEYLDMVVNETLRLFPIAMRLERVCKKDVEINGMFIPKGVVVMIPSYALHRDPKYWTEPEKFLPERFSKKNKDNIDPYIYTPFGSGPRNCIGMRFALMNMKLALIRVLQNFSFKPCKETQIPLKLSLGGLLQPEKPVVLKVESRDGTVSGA
In data set [10] the test system is Mycobacteroides abscessus. Description: Antibacterial activity against non CF patient derived Mycobacterium abscessus subsp. abscessus isolate 3022 rough variant after 3 to 5 days by two fold serial dilution method. In kind it is functional. The gist of the method:
as §1

The target of a further data set is CYP2C19 (Homo sapiens, UniProt P33261). As to the kind of experiment: Inhibition of CYP2C19 in human liver microsomes preincubated for 5 mins followed by NADPH addition at 10 uM measured after 40 mins by LC-MS/MS analysis relative to control. In kind it is ADME.
Sequence of CYP2C19 (P33261 whole entry): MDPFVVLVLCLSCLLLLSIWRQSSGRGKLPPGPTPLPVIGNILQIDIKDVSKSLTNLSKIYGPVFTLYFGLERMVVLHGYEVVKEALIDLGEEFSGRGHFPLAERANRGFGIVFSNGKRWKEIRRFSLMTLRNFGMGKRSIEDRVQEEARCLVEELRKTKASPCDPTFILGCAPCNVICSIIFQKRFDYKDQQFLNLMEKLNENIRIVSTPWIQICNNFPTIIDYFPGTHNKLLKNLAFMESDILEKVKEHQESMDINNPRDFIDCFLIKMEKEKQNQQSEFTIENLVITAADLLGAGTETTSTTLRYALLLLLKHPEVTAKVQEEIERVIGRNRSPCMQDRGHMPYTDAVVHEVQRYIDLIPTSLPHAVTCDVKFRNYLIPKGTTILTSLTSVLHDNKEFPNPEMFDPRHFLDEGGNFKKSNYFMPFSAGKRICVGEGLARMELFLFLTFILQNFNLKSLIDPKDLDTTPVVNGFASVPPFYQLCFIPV
Data set [11] deals with Mycobacteroides abscessus. As to the kind of experiment: Inhibition of MmpL3 in Mycobacterium abscessus CIP104536 smooth variant assessed as increase in accumulation of trehalose monomycolate up to 6.2 ug/ml preincubated for 1 hr followed by [14C]acetic acid addition measured after 2 hrs by TLC based autoradiography analysis. A digest of the protocol: (§2)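 Exponential cultures in 7H9 with OADC exposed to increasing drug concentrations for 1 h at 37 °C with agitation, then labelled with 1 μCi/mL [14C]acetate (56 mCi/mmol) for 2 h; apolar lipids (TMM, TDM) run on TLC in chloroform/methanol/water 40:8:1; MAME and arabinogalactan-bound mycolates in petroleum ether/acetone 95:5; autoradiography.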

For data set [12], the system named is Mycobacterium tuberculosis. Description: Antibacterial activity against Mycobacterium tuberculosis by AlamarBlue assay. In kind it is functional.
A short description of data set [13]: Permeability of the compound at 25 uM at pH 5 after 4 hrs by LC-MS based PAMPA. It counts as physicochemical. The note with it: read-out: permeability. The gist of the method: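 PAMPA: 25 μM compound in aqueous buffer at pH 7.4 or 5.0 (pH adjusted with NaOH) in donor plate, triplicate; acceptor membrane coated with GIT-0 lipid, acceptor sink buffer; 4 h at 25 ± 2 °C; donor and acceptor solutions analysed by LC-MS (UPLC).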
On the technique in general: The PAMPA barrier holds no transporters, so it reflects passive diffusion.

For data set [14], the system named is Mycobacteroides abscessus. As to the kind of experiment: Antibacterial activity against CF patient derived Mycobacterium abscessus subsp. abscessus isolate 3321 smooth variant after 3 to 5 days by two fold serial dilution method. It counts as functional. The gist of the method: as §1
Data set [15] deals with Mycobacteroides abscessus. Description: Inhibition of MmpL3 A309P mutant in Mycobacterium abscessus CIP104536 smooth variant harboring pMV261 MAB_4508_A309P mutant assessed as reduction in trehalose monomycolate transport at 6.2 ug/ml preincubated for 1 hr followed by [14C]acetic acid addition measured after 2 hrs by TLC based autoradiography analysis. The gist of the method:
as §2

The test system of data set [16] is Mycobacteroides abscessus. As to the kind of experiment: Inhibition of MmpL3 in Mycobacterium abscessus CIP104536 smooth variant assessed as reduction in arabinogalactan mycolation preincubated for 1 hr followed by [14C]acetic acid addition measured after 2 hrs by TLC based autoradiography analysis. A digest of the protocol:
as §2

The test system of the next data set is Vero. As to the kind of experiment: Cytotoxicity against African green monkey Vero cells. It counts as cell-based. The note with it: Chlorocebus sabaeus.
For another data set, the target named is T1, CYP1A2 (Homo sapiens, UniProt P05177).
T1 sequence (P05177 whole entry): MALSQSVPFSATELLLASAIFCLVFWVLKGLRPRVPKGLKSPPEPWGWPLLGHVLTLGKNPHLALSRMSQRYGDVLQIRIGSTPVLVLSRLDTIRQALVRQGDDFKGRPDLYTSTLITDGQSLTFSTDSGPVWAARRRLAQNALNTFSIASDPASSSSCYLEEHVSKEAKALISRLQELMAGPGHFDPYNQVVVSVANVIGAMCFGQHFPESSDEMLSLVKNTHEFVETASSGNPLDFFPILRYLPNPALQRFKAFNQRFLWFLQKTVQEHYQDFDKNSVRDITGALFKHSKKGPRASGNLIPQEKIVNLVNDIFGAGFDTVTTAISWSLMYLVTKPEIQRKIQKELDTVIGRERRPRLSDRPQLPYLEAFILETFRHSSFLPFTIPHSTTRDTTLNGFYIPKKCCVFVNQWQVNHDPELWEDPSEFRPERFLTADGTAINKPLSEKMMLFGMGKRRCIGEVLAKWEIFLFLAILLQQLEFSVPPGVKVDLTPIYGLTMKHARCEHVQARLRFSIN
As to the kind of experiment: Inhibition of CYP1A2 in human liver microsomes preincubated for 5 mins followed by NADPH addition at 10 uM measured after 10 mins by LC-MS/MS analysis relative to control. In kind it is ADME.

A short description of data set [17]: Antibacterial activity against CF patient derived Mycobacterium abscessus subsp. bolletii isolate 112 rough variant after 3 to 5 days by two fold serial dilution method. In kind it is functional. To be noted: Mycobacteroides abscessus. A digest of the protocol:
as §1

For the compound `O=C(NC1CCCCCC1)c1cc2c(Cl)cc(Cl)cc2[nH]1`, the MIC (usually the lowest concentration found to suppress growth) in [1] amounted to 0.125 µg/mL (≈ 0.384 µM); in data set [2] it was 0.125 µg/mL (≈ 0.384 µM); in data set [3], 0.25 µg/mL (≈ 0.769 µM); in data set [4] it was 32 µg/mL (≈ 98.4 µM); in data set [5], 0.125 µg/mL (≈ 0.384 µM); in data set [7] it was 0.125 µg/mL (≈ 0.384 µM). The MIC in [8], in [9], in data set [10], in data set [14] and in [17] was 0.125 µg/mL (≈ 0.384 µM) throughout. The fraction unbound at 10 min, 5 µM in [6] was 0.008. In the data set with Salmonella typhimurium, the “fold change (FC)” value is under 2. Moreover, in the data set with Liver, the CLH was 4.8 mL/min/g. Moreover, the figures for the IC50 on Cytochrome P450 3A4 and in the data set on Vero were at most 20 µM and 8 to 16 µg/mL (≈ 24.6 to 49.2 µM), respectively. Also, the inhibition (usually the share of the control response that was lost under treatment) at 40 min, 10 µM at CYP2C19 stood at 4%. In addition, the inhibition result in [11] and in data set [15] was “Active” throughout. Moreover, in data set [12], the “MIC=<90” value came out at 0.0039 µg/mL (≈ 0.012 µM). For the same compound, the Papp at 4 h, 25 µM in [13] came to 0.3 ×10⁻⁶ cm/s. Further, the inhibition result in data set [16] is “Dose-dependent effect”. For the same compound, the inhibition at 10 min, 10 µM at CYP1A2 came to 19%.

(Values after ChEMBL document CHEMBL4014347, “Targeting Mycolic Acid Transport by Indole-2-carboxamides for the Treatment of Mycobacterium abscessus Infections” (J Med Chem, 2017).)
